Calls of active or inactive are those of the source. No cut-off for these calls is given here.

Sequence of G1/S-specific cyclin-D1 (Homo sapiens) (P24385 whole entry): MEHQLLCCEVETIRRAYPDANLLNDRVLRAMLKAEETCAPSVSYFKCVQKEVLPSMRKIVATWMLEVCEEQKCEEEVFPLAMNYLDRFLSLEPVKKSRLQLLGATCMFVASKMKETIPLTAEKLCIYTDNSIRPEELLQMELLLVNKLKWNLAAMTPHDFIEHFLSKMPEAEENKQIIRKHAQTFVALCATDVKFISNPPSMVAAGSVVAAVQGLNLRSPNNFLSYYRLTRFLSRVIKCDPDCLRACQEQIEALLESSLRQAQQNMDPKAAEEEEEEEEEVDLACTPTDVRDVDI

In one test the test system is MCF7. Put plainly: Cell cycle arrest in human MCF7 cells assessed as accumulation at S phase at 10 uM after 24 hrs using propidium iodide staining based flow cytometric analysis (reference value: 12.92 +/- 1 %). The class given is functional. (In flow cytometry, cells or beads pass a laser one at a time.)
As for `COc1ccc(/C=C/C(=O)c2ccc(O)cc2)cc1O`, the Activity is reported as 6.55%.
For the compound `COc1cc(/C=C/C(=O)c2cc(Cl)ccc2O)ccc1OCCCCCn1cc(COc2cc3c(cc2OC)C(=O)N2CCC[C@H]2C=N3)nn1`, the Activity was 7.28%.

In the next test the test system is MCF7. Description: Cytotoxicity against human MCF7 cells assessed as reduction in cell viability at 4 uM after 24 hrs by MTT assay. It is filed as functional, cell-based. The method, boiled down: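 MCF-7 cells were seeded at 10,000 per well and left overnight, then treated with 4 µM compound for 24 h. MTT was added for 2 h at 37 °C, formazan was solubilized in extraction buffer, and OD was read at 570 nm. Untreated cells served as control. Three independent experiments, SD.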
(Formazan colour is commonly taken as a measure of viable cells.)
As to `COc1ccc(/C=C/C(=O)c2ccc(O)cc2)cc1O`, the outcome was Active.

For the next test, the system named is A2780. Description: Anticancer activity against human A2780 cells by SRB method. The class given is functional. The method, boiled down: (§1)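 Growth inhibition over a panel of human cancer lines (lung, ovarian, oral, colon, prostate, cervix, breast). Value is the 50% growth-inhibition concentration, reported as the mean ± standard error of the mean of three determinations.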
For orientation: In SRB staining, fixed cells bind dye roughly in proportion to their protein.
Turning to `COc1cc(/C=C/C(=O)c2cc(Cl)ccc2O)ccc1OCCCCCn1cc(COc2cc3c(cc2OC)C(=O)N2CCC[C@H]2C=N3)nn1`, it took 0.15 µM to inhibit growth by half (GI50).

The subject of a further test is MCF7. Put plainly: Cell cycle arrest in human MCF7 cells assessed as accumulation at G2/M phase at 10 uM after 24 hrs using propidium iodide staining based flow cytometric analysis (reference value: 38.15 +/- 1.068 %). It is filed as functional.
With `COc1ccc(/C=C/C(=O)c2ccc(O)cc2)cc1O`, the Activity was 31.5%.
As to `COc1cc(/C=C/C(=O)c2cc(Cl)ccc2O)ccc1OCCCCCn1cc(COc2cc3c(cc2OC)C(=O)N2CCC[C@H]2C=N3)nn1`, the Activity stood at 22.06%.

System in a further test: not listed separately
Description: Anticancer activity against human Gurav cells by SRB method. The class given is functional. The procedure, abridged:
as §1
On to `COc1cc(/C=C/C(=O)c2cc(Cl)ccc2O)ccc1OCCCCCn1cc(COc2cc3c(cc2OC)C(=O)N2CCC[C@H]2C=N3)nn1`, for which the GI50 (commonly the concentration that inhibits growth by half) is 0.19 µM. This lies in the sub-micromolar range.

System in another test: not listed separately
Put plainly: Down regulation of NF-kappaB activity expressed in human MCF7 cells transfected with NF-kB SEAP plasmid at 4 uM after 24 hrs by chemiluminescence-based luminometric analysis. The class given is cell-based. The procedure, abridged:
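MCF-7 cells were transiently transfected with the NF-kB SEAP plasmid using lipofectamine 2000. After 24 h, cells were treated with 4 µM compound for 24 h. Lysates were assayed with a chemiluminescent reagent and read by luminometry and by 30 min X-ray film exposure. Transfected untreated cells served as control.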
In the case of `COc1cc(/C=C/C(=O)c2cc(Cl)ccc2O)ccc1OCCCCCn1cc(COc2cc3c(cc2OC)C(=O)N2CCC[C@H]2C=N3)nn1`, the outcome was Active.

For a further test, the system named is MCF7. Description: Induction of cell cycle arrest at G1 phase in human MCF7 cells at 4 uM after 24 hrs using propidium iodide staining based flow cytometric analysis. The class given is functional. The procedure, abridged: (§2)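 MCF-7 cells were seeded at 5 × 10^5 per 60 mm dish and grown for 24 h, then exposed to 4 µM compound for 24 h. Cells were trypsinized, fixed in ice-cold 70% ethanol at 4 °C for 30 min and treated with 1 mg/ml RNase at 37 °C for 30 min. They were stained with propidium iodide/citrate/Triton X-100, and DNA content was read on 20,000 events by flow cytometry. Three independent repeats.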
Regarding `COc1cc(/C=C/C(=O)c2cc(Cl)ccc2O)ccc1OCCCCCn1cc(COc2cc3c(cc2OC)C(=O)N2CCC[C@H]2C=N3)nn1`, the result was Active.

For the next test, the system named is MCF7. Description: Cell cycle arrest in human MCF7 cells assessed as accumulation at G0 phase at 10 uM after 24 hrs using propidium iodide staining based flow cytometric analysis (reference value: 1.27 +/- 0.08 %). The class given is functional.
With `COc1ccc(/C=C/C(=O)c2ccc(O)cc2)cc1O`, the Activity is 10.15%.
For the compound `COc1cc(/C=C/C(=O)c2cc(Cl)ccc2O)ccc1OCCCCCn1cc(COc2cc3c(cc2OC)C(=O)N2CCC[C@H]2C=N3)nn1`, the Activity is 10.75%.

System in the next test: not listed separately
Description: Anticancer activity against human DWD cells by SRB method. The class given is functional. The procedure, abridged: as §1
In turn, `COc1cc(/C=C/C(=O)c2cc(Cl)ccc2O)ccc1OCCCCCn1cc(COc2cc3c(cc2OC)C(=O)N2CCC[C@H]2C=N3)nn1` came in with a GI50 of 2.3 µM. This lies in the single-digit micromolar range.

In another test the test system is A549. Put plainly: Anticancer activity against human A549 cells by SRB method. The class given is functional. The procedure, abridged:
as §1
With `COc1cc(/C=C/C(=O)c2cc(Cl)ccc2O)ccc1OCCCCCn1cc(COc2cc3c(cc2OC)C(=O)N2CCC[C@H]2C=N3)nn1`, the concentration for 50% growth inhibition (GI50) was found to be 2.09 µM.

The subject of a further test is PC-3. Put plainly: Anticancer activity against human PC3 cells by SRB method. It is filed as functional. The method, boiled down:
as §1
Regarding `COc1cc(/C=C/C(=O)c2cc(Cl)ccc2O)ccc1OCCCCCn1cc(COc2cc3c(cc2OC)C(=O)N2CCC[C@H]2C=N3)nn1`, the GI50 is 0.19 µM.

The next test relates to MCF7. Put plainly: Anticancer activity against human MCF7 cells by SRB method. The class given is functional. The method, boiled down: as §1
`COc1cc(/C=C/C(=O)c2cc(Cl)ccc2O)ccc1OCCCCCn1cc(COc2cc3c(cc2OC)C(=O)N2CCC[C@H]2C=N3)nn1` gave a 50% growth inhibitory concentration (GI50) of 0.18 µM.

A further test has as its system MCF7. Put plainly: Cell cycle arrest in human MCF7 cells assessed as accumulation at G1 phase at 10 uM after 24 hrs using propidium iodide staining based flow cytometric analysis (reference value: 47.64 +/- 1.49 %). It is filed as functional.
As to `COc1ccc(/C=C/C(=O)c2ccc(O)cc2)cc1O`, the Activity is 51.61%.
For the compound `COc1cc(/C=C/C(=O)c2cc(Cl)ccc2O)ccc1OCCCCCn1cc(COc2cc3c(cc2OC)C(=O)N2CCC[C@H]2C=N3)nn1`, the Activity worked out at 60.56%.

The test system of another test is HOP-62. Description: Anticancer activity against human HOP62 cells by SRB method. The class given is functional. The method, boiled down:
as §1
Take `COc1cc(/C=C/C(=O)c2cc(Cl)ccc2O)ccc1OCCCCCn1cc(COc2cc3c(cc2OC)C(=O)N2CCC[C@H]2C=N3)nn1`: growth was halved (GI50) at 2.28 µM. This lies in the single-digit micromolar range.

The subject of the next test is MCF7. Put plainly: Induction of apoptosis in human MCF7 cells assessed as down regulation of Bcl-xL expression at 4 uM after 24 hrs by Western blot.
Turning to `COc1cc(/C=C/C(=O)c2cc(Cl)ccc2O)ccc1OCCCCCn1cc(COc2cc3c(cc2OC)C(=O)N2CCC[C@H]2C=N3)nn1`, the outcome was Active.

The next test has as its system MCF7. Description: Downregulation of cyclin D1 protein expression in human MCF7 cells at 4 uM after 24 hrs by Western blot analysis. It is filed as functional, cell-based. The procedure, abridged: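 MCF-7 cells at 80% confluency were treated with 4 µM compound for 24 h. Cells were lysed in RIPA buffer with protease inhibitors and protein was quantified by Bradford. 50 µg per lane was run on 12% SDS-PAGE and transferred to PVDF. Blots were probed overnight at 4 °C with rabbit polyclonal anti-cyclin D1, with β-actin as loading control, and detected by chemiluminescence.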
Regarding `COc1cc(/C=C/C(=O)c2cc(Cl)ccc2O)ccc1OCCCCCn1cc(COc2cc3c(cc2OC)C(=O)N2CCC[C@H]2C=N3)nn1`, the outcome was Active.

The test system of another test is COLO 205. Description: Anticancer activity against human COLO205 cells by SRB method. The class given is functional. The method, boiled down:
as §1
`COc1cc(/C=C/C(=O)c2cc(Cl)ccc2O)ccc1OCCCCCn1cc(COc2cc3c(cc2OC)C(=O)N2CCC[C@H]2C=N3)nn1` came in with a concentration for 50% growth inhibition (GI50) of 0.1 µM.

The test system of a further test is MCF7. Description: Cytotoxicity against human MCF7 cells assessed as reduction in cell viability at 2 uM after 24 hrs by MTT assay. It is filed as functional, cell-based.
Turning to `COc1cc(/C=C/C(=O)c2cc(Cl)ccc2O)ccc1OCCCCCn1cc(COc2cc3c(cc2OC)C(=O)N2CCC[C@H]2C=N3)nn1`, the outcome was inactive.

For the next test, the system named is ZR-75-1. Put plainly: Anticancer activity against human ZR-75-1 cells by SRB method. It is filed as functional. The procedure, abridged:
as §1
`COc1cc(/C=C/C(=O)c2cc(Cl)ccc2O)ccc1OCCCCCn1cc(COc2cc3c(cc2OC)C(=O)N2CCC[C@H]2C=N3)nn1` had a concentration for 50% growth inhibition (GI50) of 2.02 µM.

The next test deals with G1/S-specific cyclin-D1 (Homo sapiens) (UniProt P24385). Description: Down regulation of Cyclin D1 promoter activity expressed in human MCF7 cells co-transfected with luciferase gene at 4 uM after 24 hrs by luciferase reporter gene assay. The class given is cell-based. The procedure, abridged:
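MCF-7 cells were transfected for 24 h with the cyclin D1 promoter (−1745) luciferase construct, which contains an NF-kB site. Cells were then treated with 4 µM compound (final) for a further 24 h, and lysate luciferase was measured by luminometer. Untransfected cells served as negative control and transfected untreated cells as control.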
For `COc1cc(/C=C/C(=O)c2cc(Cl)ccc2O)ccc1OCCCCCn1cc(COc2cc3c(cc2OC)C(=O)N2CCC[C@H]2C=N3)nn1`, the outcome was Active.

The test system of a further test is MCF7. Description: Induction of apoptosis in human MCF7 cells assessed as down regulation of Bcl2 expression at 4 uM after 24 hrs by ELISA. It is filed as functional, cell-based. The procedure, abridged: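 MCF-7 cells were treated with 4 µM compound for 24 h. Lysates were added to Bcl2 antibody-coated wells, followed by biotinylated anti-human Bcl2 monoclonal antibody, and bound Bcl2 was detected with streptavidin-HRP (sandwich ELISA).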
With `COc1cc(/C=C/C(=O)c2cc(Cl)ccc2O)ccc1OCCCCCn1cc(COc2cc3c(cc2OC)C(=O)N2CCC[C@H]2C=N3)nn1`, the result was Active.

The test system of another test is MCF7. Put plainly: Cell cycle arrest in human MCF7 cells assessed as accumulation at G0/G1 phase at 4 uM after 24 hrs using propidium iodide staining based flow cytometric analysis. The class given is functional. The method, boiled down:
as §2
For `COc1ccc(/C=C/C(=O)c2ccc(O)cc2)cc1O`, the Activity amounted to 64.11%.
As to `COc1cc(/C=C/C(=O)c2cc(Cl)ccc2O)ccc1OCCCCCn1cc(COc2cc3c(cc2OC)C(=O)N2CCC[C@H]2C=N3)nn1`, the Activity was 60.18%.
